Laboratory results reported in ChEMBL document CHEMBL4513216, “Probing the Open Global Health Chemical Diversity Library for Multistage-Active Starting Points for Next-Generation Antimalarials” (ACS Infect Dis, 2020).

Assay: Toxicity liver stage against HepG2, at 10uM
Type: cell-based
Design: test concentration 10 uM, cell line HepG2-A16-CD81EGFP
Conditions: human, HepG2-A16-CD81EGFP cells; read-out: INHIBITION
How it was run: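 Uninfected HepG2-A16-CD81EGFP cells, 3 × 10^3 per well, 1536-well, plated on prespotted compound at 10 μM final, parasite-free screening media added to match infected plates; puromycin 10 μM positive, DMSO 0.5% negative; run in parallel with 48 h PbLuc assay at 37 °C, 5% CO2; viability by CellTiter-Glo luminescence, normalized to controls.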

| Structure (SMILES) | cytotoxicity at 10 µM [%] |
| --- | --- |
| CC[C@H]1CN(S(=O)(=O)c2ccc(OC)cc2)CC[C@H]1CC(=O)O | 7.28 |
| Oc1cccc(-c2cc(CC3(N(CC4CC4)CC4CC4)COC3)no2)c1 | 6.15 |
| COc1ccc(OC)c(Sc2ncccc2C(=O)NCC2CC2)c1 | 20.7 |
| CC(C)(Oc1ccc(C(N)=O)cc1)C(=O)N(CCC#N)C1CC1 | 1.58 |
| COc1ccc(CC(=O)Nc2ccc3ncn(C)c(=O)c3c2)cc1 | 1.29 |
| COCCc1noc(C2CCN(S(=O)(=O)c3cccs3)CC2)n1 | 7.51 |
| Cn1cnnc1S(=O)(=O)C1CCN(C(=O)c2ccsc2)CC1 | 6.81 |
| Cc1ccsc1C(=O)N1CC2CC1(C(=O)NCC1CC1)C2 | -4.78 |
| NC(=O)N1C[C@@H]2CN(C(=O)c3ccco3)C[C@@H]2C1 | -2.54 |
| CCCN1CCC2(C1)c1ccccc1S(=O)(=O)N2Cc1ccc(F)cc1 (stereo unspecified) | 18.3 |
| O=C(O)c1cc(-c2ccn(CC3CC3)n2)n2ccccc12 | 13.2 |
| CN(C)c1ncc(-c2cc(C(=O)O)n(CC3CC3)c2)cn1 | -9.23 |
| Cn1cc(CN2CC3(CCN(C(=O)c4cscn4)C3)C2)cn1 | -11.9 |
| Nc1nnnn1NCc1cccc2ccccc12 | 10.4 |
| COCC(=O)N1CCCC(C)(c2nncn2C)C1 (stereo unspecified) | 4.08 |
| Nc1nc2nc(C3CCN(C(=O)c4cscn4)C3)ccc2s1 (stereo unspecified) | -5.72 |
| CNc1cc(CNC(=O)c2ccccc2OC)nc(-c2ccncc2)n1 | -13.7 |
| CC1CCCCN1c1nc2c(c(=O)[nH]1)CCN(Cc1ccccc1O)C2 (stereo unspecified) | -1.97 |
| CNc1cncc(C2CCCN2C(=O)Cn2c(=O)oc3ccccc32)n1 (stereo unspecified) | -6.14 |
| CC(C)NC(=O)CN(C)C(=O)c1c(Br)c2ccccc2n1C | 4.61 |
| CN(C)CC1CCCCN1C(=O)c1ccc(N2CCOCC2)cc1 (stereo unspecified) | -0.0679 |

| Structure (SMILES) | cytotoxicity at 10 µM [%] |
| --- | --- |
| CCN(C)S(=O)(=O)NCC(O)c1c(Cl)cccc1Cl (stereo unspecified) | 8.17 |
| Cc1ccc(Br)cc1S(=O)(=O)NCCc1nnc[nH]1 | -5.89 |
| CCCC(NC(=O)c1cncc(C)c1)c1nnn[nH]1 (stereo unspecified) | -15.5 |
| CNS(=O)(=O)c1cccc(C(C)NCc2nccn2C(C)C)c1 (stereo unspecified) | -12.6 |
| CC(=O)c1cccc(OCCCC(=O)N(C)Cc2cccc(O)c2)c1 | -4.58 |
| Cc1nc(NC(=O)N2CCCC(C(C)(C)O)C2)nn1C (stereo unspecified) | 13.5 |
| CNc1nc(N2CCN(C)C(CCO)C2)nc2c1CCC2 (stereo unspecified) | 2.66 |
| CN1CCC(C(=O)NCCC2CN(c3cnn(C)c(=O)c3)CCO2)CC1 (stereo unspecified) | 5.75 |
| O=S1(=O)C[C@@H]2[C@H](C1)N(Cc1cccc(O)c1)CCN2CC1CC1 | 1.79 |
| CCn1c(C)nnc1SCCNC(=O)c1cnc(C(C)(C)C)nc1O | -6.14 |
| Cc1nnc(CN(C)C2CCN(c3cccc(-c4cscn4)c3)CC2)o1 | -7.3 |
| Cc1ccn(CC(=O)N2CC[C@@H](c3ccc4ccccc4c3)[C@H](O)C2)n1 | 5.02 |
| c1ccc(Cn2cc(CNc3ncnc4c3CCNCC4)cn2)cc1 | 1.99 |
| CCN1CCc2[nH]cnc2C12CCN(Cc1ccc3nsnc3c1)CC2 | 3.72 |
| O=C(CCc1cc(O)no1)N1CCCC(OCc2cccnc2)C1 (stereo unspecified) | -12.7 |
| O=C(C1CCC1)N1CCN(C(=O)c2cnccn2)[C@H]2CS(=O)(=O)C[C@H]21 | -10.8 |
| CC(C)(C)c1ncc2c(n1)CN(C(=O)c1ccc(-c3nc[nH]n3)cc1)C2 | -16.8 |
| Cc1ccc(OC2(C(=O)O)CCN(C(=O)c3nc(C)oc3C)CC2)cn1 | -9.41 |
| CCC(NC(=O)C1CCN(S(C)(=O)=O)CC1)c1ccc(OC)c(C)c1 (stereo unspecified) | -10 |
| N#Cc1cc2c(nc1O)CCCCC2 | -6.88 |
| COCCN1CCC(NCc2ccc(Cl)cc2)C1 (stereo unspecified) | -5.56 |

| Structure (SMILES) | cytotoxicity at 10 µM [%] |
| --- | --- |
| CCc1nnc2n1CCN(Cc1cc(Cl)c3c(c1)OCCCO3)C2 | -5.83 |
| NC(=O)C1CCN(C(=O)c2ccn(-c3cccc(F)c3)n2)C1 (stereo unspecified) | -3.05 |
| COc1ccc(C(CNC(=O)NCc2csc(C)n2)N(C)C)cc1 (stereo unspecified) | -5.59 |
| Cc1cc(C)c(CNC(=O)NCC2COCCO2)c(=O)[nH]1 (stereo unspecified) | -3.81 |
| Cc1cnn(CCC(=O)N2CCN(c3nccs3)CC2)c1 | -8.03 |
| c1ccc(Cc2nc(CN3CCCC3Cn3cncn3)cs2)cc1 (stereo unspecified) | -2.54 |
| Cc1cc(C(=O)N2CCCC2c2c(C)nn(C)c2C)no1 (stereo unspecified) | -2.57 |
| CCc1ocnc1C(=O)N1CCOC(c2nc(C)n[nH]2)C1 (stereo unspecified) | -12 |
| CCN1CCC(NC(=O)CN2CC(n3nc(C)cc3C)C2)CC1 | -4.44 |
| CC(C)Cc1nc(CN2CCN(CC(O)c3ccccc3)CC2)no1 (stereo unspecified) | -14.4 |
| CCc1n[nH]c(C2CN(C(=O)c3ccnc(C)n3)CCO2)n1 (stereo unspecified) | -7.06 |
| Cc1nn(C)c(N(C)C)c1CNC(C)COc1ccccc1F (stereo unspecified) | -14.1 |
| Cc1nn(C)c(C)c1C1CCCN1Cc1nc(N)c2ccccc2n1 (stereo unspecified) | -16 |
| CC(C)(C)C(=O)NCCC(=O)NCCc1ccn(-c2ccccc2)n1 | -8.89 |
| CCc1nc(C2CCCN(C(=O)c3ccc(Cl)cc3)C2)no1 (stereo unspecified) | 5.71 |
| CCc1nc(CNCC2CCCN2c2cccnn2)no1 (stereo unspecified) | -12.6 |
| O=C(COc1cccnc1)N1CCCC(n2cccn2)C1 (stereo unspecified) | -1.92 |
| Cc1nc(C)n(C2CCCN(C(=O)c3nc(C)n4ccccc34)C2)n1 (stereo unspecified) | -10.9 |
| CC(C)c1nc(CN2CCC(CO)CC2)cs1 | -20.1 |
| O=C(Nc1cc(F)ccc1OCC1CCCO1)c1ccoc1 (stereo unspecified) | 4.43 |
| COCCn1cc(C(=O)N2CCCC(n3cncn3)C2)ccc1=O (stereo unspecified) | -2.38 |

| Structure (SMILES) | cytotoxicity at 10 µM [%] |
| --- | --- |
| Cc1cc(CN(C)C(=O)NCC2CCS(=O)(=O)C2)no1 (stereo unspecified) | -0.874 |
| O=C(NCCc1ccsc1)Nc1cccnc1N1CCCC1 | -6.78 |
| CCn1ccnc1CN1CCC(N(C)Cc2ncc(C)o2)C1 (stereo unspecified) | -7.48 |
| CN(C)CC1CN(Cc2nnc(-c3ccccc3Cl)o2)CCO1 (stereo unspecified) | 1.56 |
| CCOCCN1CCn2c(C)nnc2C1 | 3.34 |
| CN1CCC/C1=N\S(=O)(=O)c1ccc(NC(=O)c2cccs2)cc1 | -3.34 |
| CCc1n[nH]c(C2CN(CCc3ccncc3)CCO2)n1 (stereo unspecified) | 2.17 |
| Cc1cc(C)n(C2CCCN(C(=O)c3ccc(NC4CC4)nc3)C2)n1 (stereo unspecified) | 5.25 |
| COc1ccc(F)cc1-c1ccccc1CC1CNCCNC1=O (stereo unspecified) | 3.48 |
| Cn1ccc(C(=O)NC2CCC23CCN(Cc2cccnc2)CC3)c1 (stereo unspecified) | -12.1 |
| C[C@H]1C(=O)NC[C@H]2CN(Cc3cccc(F)c3)C[C@H]21 | 0.964 |
| Cc1ccnc(OC[C@@]23CCO[C@@H]2CCN(c2ncccn2)C3)n1 | 4.86 |
| COC[C@@]12CCO[C@@H]1CCN(Cc1ccccc1F)C2 | -12.9 |
| N#Cc1cccc(CN2CC[C@@H]3CO[C@@H](CN4CCCC4)[C@@H]3C2)c1 | -0.159 |
| Cc1noc(C)c1CN1CCN(CCN(C)C)c2ncccc2C1 | 7.83 |
| COCCN1CCCC12CCN(c1ncccn1)CC2 | 11.4 |
| CN(C)[C@@H]1CCN(C(=O)NC2CCCC2)[C@H]1Cc1ccncc1 | 5.83 |
| Cc1cccc(-n2cc3nc(N4CCC(C)CC4)[nH]cc-3c2=O)c1 | 0.738 |
